The values that follow come from ChEMBL document CHEMBL1133453, “Further studies on nociceptin-related peptides: discovery of a new chemical template with antagonist activity on the nociceptin receptor” (J Med Chem, 2000).

Structures are written as SMILES. Activity calls are given as the source filed them. The calls are words filed in the database; no cut-off is given here. Numbered stars: 1 amine (or outer) side, 2 acyl side, 3 side chain; on linkers, the order of the positions; unused ones are H or OH. Square brackets hold non-standard residues; d marks the D form. Peptide text beside a SMILES is read from it. X5 = N[C@@H](Cc1ccc(O)cc1)CN(CC(=O)[*:2])[*:1]; X1 = CC(C)C[C@H](N)CN(CC(=O)[*:2])[*:1]; Nphe = O=C(O)CNCc1ccccc1 Some results are limits rather than exact numbers.

The species entered for assay [1] is Mus musculus. Nature of the assay: Potency (Emax) against electrically evoked contraction (twitch response) in mouse vas deferens. The assay is classed as functional. In outline: (§1)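 Mouse vas deferens held in Mg2+-free Krebs at 33 °C under 0.3 g resting tension. Field stimulation through platinum electrodes with supramaximal 1-ms pulses at 0.1 Hz, twitches recorded isotonically. After about 2 h equilibration, cumulative concentration-response curves built in 0.5 log steps up to 10 µM. pEC50 taken as the concentration giving half-maximal effect. Mean of at least 3 experiments.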

The species named for assay [2] is Mus musculus. As to the kind of experiment: Compound was tested for agonistic activity against electrically evoked contraction (twitch response) in mouse vas deferens. The format is functional, organism-based. The procedure, abridged:
as §1

For assay [3], the target named is T1, Nociceptin receptor (Mus musculus, UniProt P35377). As to the kind of experiment: Affinity to nociceptin receptors on mouse forebrain membranes by [3H]NC-NH2 displacement. The procedure, abridged: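 Forebrain membranes from male Swiss mice (25-30 g), homogenized in 50 mM Tris HCl, 2 mM EDTA, 100 µM PMSF, pH 7.4, then preincubated 30 min at 37 °C. Bound ligand separated by GF/C filtration. Ki obtained by nonlinear least-squares fitting.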
T1 sequence (P35377 whole entry): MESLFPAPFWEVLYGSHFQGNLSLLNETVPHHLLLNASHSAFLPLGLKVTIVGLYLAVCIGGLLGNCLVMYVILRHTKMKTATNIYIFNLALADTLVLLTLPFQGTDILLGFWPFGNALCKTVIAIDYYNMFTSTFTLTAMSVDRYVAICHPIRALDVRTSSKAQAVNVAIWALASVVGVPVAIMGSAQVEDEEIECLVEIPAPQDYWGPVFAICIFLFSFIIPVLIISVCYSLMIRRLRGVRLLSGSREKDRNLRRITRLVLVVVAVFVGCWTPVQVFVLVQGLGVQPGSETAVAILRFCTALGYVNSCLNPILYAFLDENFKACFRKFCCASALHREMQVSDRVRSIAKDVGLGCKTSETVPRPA

For assay [4], the species on record is Mus musculus. As to the kind of experiment: Potency (Emax) against electrically evoked contraction (twitch response) in mouse vas deferens; NA means Inactive up to 10 uM. The format is functional, organism-based. In outline:
as §1

The species entered for assay [5] is Mus musculus. Nature of the assay: Compound was tested for agonistic activity against electrically evoked contraction (twitch response) in mouse vas deferens; NA means Inactive up to 10 uM. The assay is classed as functional, organism-based. In outline: as §1
The species entered for assay [6] is Mus musculus. As to the kind of experiment: Compound was tested for the antagonistic activity on mouse vas deferens using NC(1-13)NH2 as agonist; NA means Inactive up to 10 uM. The format is functional, organism-based. The procedure, abridged:
(§2)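 Electrically stimulated mouse vas deferens (Mg2+-free Krebs, 33 °C, 0.1 Hz, 1-ms pulses). Antagonist at 10 µM added 15 min before a cumulative NC(1-13)NH2 concentration-response curve. pKB calculated with the Gaddum-Schild equation, assuming a slope of 1, from the concentration ratio. Mean of at least 3 experiments, with 95% confidence limits.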

The target of assay [7] is T1, Nociceptin receptor. Nature of the assay: Binding affinity towards Orphanin FQ receptor on mouse forebrain membranes was determined using [3H]-NC-NH2 as radioligand. The arrangement: species or system Membrane. The procedure, abridged: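 Forebrain membranes from male Swiss mice (25-30 g), homogenized in 50 mM Tris HCl, 2 mM EDTA, 100 µM PMSF, pH 7.4, then preincubated 30 min at 37 °C. Competition against 0.5 nM [3H]NC-NH2 using 200 µg protein per assay, run in duplicate, 120 min at 25 °C. Bound ligand separated by GF/C filtration. Ki obtained by nonlinear least-squares fitting.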

Assay [8] is filed under the species Mus musculus. As to the kind of experiment: Potency (Emax) at 10 uM against electrically evoked contraction (twitch response) in mouse vas deferens; Slight effect (50% inhibition was detected at 10 uM). The format is functional, organism-based. In outline:
as §1

The species entered for assay [9] is Mus musculus. As to the kind of experiment: Compound was tested for agonistic activity against electrically evoked contraction (twitch response) in mouse vas deferens; Slight effect (50% inhibition was detected at 10 uM). The format is functional, organism-based. As to conditions: filed as partial agonist. In outline:
as §1

The species entered for assay [10] is Mus musculus. Nature of the assay: Compound was tested for the antagonistic activity on mouse vas deferens using NC(1-13)NH2 as agonist. The format is functional. In outline: as §2

As a reminder, the Emax is the size of the effect at its maximum, as opposed to the concentration needed. The EC50 is the concentration giving half of the maximal effect. High values mean weaker potency, low ones greater potency. On to `C[C@H](NC(=O)CNC(=O)[C@@H](NC(=O)[C@H](Cc1ccccc1)NC(=O)CNC(=O)CNC(=O)[C@@H](N)Cc1ccccc1)[C@@H](C)O)C(=O)N[C@@H](CCCNC(=N)N)C(=O)N[C@@H](CCCCN)C(=O)N[C@@H](CO)C(=O)N[C@@H](C)C(=O)N[C@@H](CCCNC(=N)N)C(=O)N[C@@H](CCCCN)C(N)=O`, for which the Emax in the assay listed under Mus musculus [1] is -84%. Moreover, the concentration giving a half-maximal response (EC50) in the assay listed under Mus musculus [2] is 15.8 nM.

A word on the Ki: it is a dissociation constant, usually derived from enzyme kinetics or from competition with a known ligand. Turning to `C[C@H](NC(=O)CNC(=O)[C@@H](NC(=O)[C@H](Cc1ccccc1)NC(=O)CNC(=O)CNC(=O)[C@@H](N)CC1CCCCC1)[C@@H](C)O)C(=O)N[C@@H](CCCN=C(N)N)C(=O)N[C@@H](CCCCN)C(=O)N[C@@H](CO)C(=O)N[C@@H](C)C(=O)N[C@@H](CCCN=C(N)N)C(=O)N[C@@H](CCCCN)C(N)=O`, in the assay filed under Mus musculus [1], the Emax is -84%. For the same molecule, the concentration giving a half-maximal response (EC50) in the assay listed under Mus musculus [2] is 12.6 nM. Also, on Nociceptin receptor [3], affinity was put at a Ki of 1 nM.

`Cc1ccc(C[C@H](N)C(=O)NCC(=O)NCC(=O)N[C@@H](Cc2ccccc2)C(=O)N[C@H](C(=O)NCC(=O)N[C@@H](C)C(=O)N[C@@H](CCCN=C(N)N)C(=O)N[C@@H](CCCCN)C(=O)N[C@@H](CO)C(=O)N[C@@H](C)C(=O)N[C@@H](CCCN=C(N)N)C(=O)N[C@@H](CCCCN)C(N)=O)[C@@H](C)O)cc1`: the Emax in the assay listed under Mus musculus [1] was -70%. The molecule further showed a concentration for a half-maximal effect (EC50) in the assay filed under Mus musculus [2] of 2510 nM. The inhibitory constant (Ki) at Nociceptin receptor [3] is 200 nM.

Consider `C[C@H](NC(=O)CNC(=O)[C@@H](NC(=O)[C@H](Cc1ccccc1)NC(=O)CNC(=O)CNC(=O)[C@@H](N)Cc1ccccc1)[C@@H](C)O)C(=O)N[C@@H](CCCN=C(N)N)C(=O)N[C@@H](CCCCN)C(=O)N[C@@H](CO)C(=O)N[C@@H](C)C(=O)N[C@@H](CCCN=C(N)N)C(N)=O` (H-FGGFTGARKSAR-NH2), for which the Emax in the assay listed under Mus musculus [1] is -79%. This molecule gave a half-maximal effective concentration (EC50) in the assay filed under Mus musculus [2] of 794 nM. The same molecule gave an inhibition constant Ki at Nociceptin receptor [3] of 25.1 nM.

Turning to `CC(C)C[C@H](N)C(=O)NCC(=O)NCC(=O)N[C@@H](Cc1ccccc1)C(=O)N[C@H](C(=O)NCC(=O)N[C@@H](C)C(=O)N[C@@H](CCCN=C(N)N)C(=O)N[C@@H](CCCCN)C(=O)N[C@@H](CO)C(=O)N[C@@H](C)C(=O)N[C@@H](CCCN=C(N)N)C(=O)N[C@@H](CCCCN)C(N)=O)[C@@H](C)O` (H-LGGFTGARKSARK-NH2), in the assay filed under Mus musculus [1], the Emax is -80%. Also, the response in the assay filed under Mus musculus [2] was half-maximal at 25.1 nM (EC50). Also, the Ki on Nociceptin receptor [3] is 2.51 nM.

As to `C[C@H](NC(=O)CNC(=O)[C@@H](NC(=O)[C@H](Cc1ccccc1)NC(=O)CNC(=O)CNC(=O)[C@@H](N)Cc1ccc(O)cc1)[C@@H](C)O)C(=O)N[C@@H](CCCN=C(N)N)C(=O)N[C@@H](CCCCN)C(=O)N[C@@H](CO)C(=O)N[C@@H](C)C(=O)N[C@@H](CCCN=C(N)N)C(=O)N[C@@H](CCCCN)C(N)=O` (H-YGGFTGARKSARK-NH2), the Emax in the assay filed under Mus musculus [1] is -89%. In addition, a half-maximal response in the assay filed under Mus musculus [2] (EC50) required 25.1 nM. The molecule also had a Ki on Nociceptin receptor [3] of 3.98 nM.

One may read the pKB as the negative decadic logarithm of the KB, by convention in mol/L. Regarding `C[C@H](NC(=O)CNC(=O)[C@@H](NC(=O)[C@H](Cc1ccccc1)NC(=O)CNC(=O)CNC(=O)CNCc1ccccc1)[C@@H](C)O)C(=O)N[C@@H](CCCN=C(N)N)C(=O)N[C@@H](CCCCN)C(N)=O` (H-[Nphe]GGFTGARK-NH2), the Emax entry in the assay filed under Mus musculus [4] was “inactive”. Besides, in the assay listed under Mus musculus [5], the “Log EC50” value was “inactive”. Also, in the assay filed under Mus musculus [6], the pKB entry was “inactive”. On Nociceptin receptor [7], the Ki was more than 10000 nM.

As for `CC(C)C[C@H](N)CNCC(=O)NCC(=O)N[C@@H](Cc1ccccc1)C(=O)N[C@H](C(=O)NCC(=O)N[C@@H](C)C(=O)N[C@@H](CCCN=C(N)N)C(=O)N[C@@H](CCCCN)C(=O)N[C@@H](CO)C(=O)N[C@@H](C)C(=O)N[C@@H](CCCN=C(N)N)C(=O)N[C@@H](CCCCN)C(N)=O)[C@@H](C)O` (H-[X1]GFTGARKSARK-NH2), the Emax entry in the assay listed under Mus musculus [8] is “Partially active”. Moreover, the “Log EC50” value in the assay filed under Mus musculus [9] is “Partial agonist”. The molecule further displayed a negative-log KB (pKB) in the assay listed under Mus musculus [10] of 5.4. The molecule further showed an inhibitory constant (Ki) at Nociceptin receptor [3] of 15.8 nM.

Regarding `C[C@H](NC(=O)CNC(=O)[C@@H](NC(=O)[C@H](Cc1ccccc1)NC(=O)CNC(=O)CNC[C@@H](N)Cc1ccc(O)cc1)[C@@H](C)O)C(=O)N[C@@H](CCCN=C(N)N)C(=O)N[C@@H](CCCCN)C(=O)N[C@@H](CO)C(=O)N[C@@H](C)C(=O)N[C@@H](CCCN=C(N)N)C(=O)N[C@@H](CCCCN)C(N)=O` (H-[X5]GFTGARKSARK-NH2), in the assay listed under Mus musculus [8], the Emax entry is “Partially active”. Further, the “Log EC50” value in the assay filed under Mus musculus [9] was “Partial agonist”. In the assay filed under Mus musculus [10], the pKB stood at 5.7. The molecule further gave a Ki on Nociceptin receptor [3] of 100 nM.
